Measured values gathered from unrelated publications.
Compare with care: the assays were run in different laboratories.
EGFR L858R/T790M: Epidermal growth factor receptor (EGFR, Homo sapiens, UniProt P00533, L858R/T790M)
EGFR L858R: Epidermal growth factor receptor (EGFR, Homo sapiens, UniProt P00533, L858R)

SMILES	target	read-out	mode	technique	concentration	quantity	result
Cc1ccc(NC(=O)c2ccc(C)c(C(F)(F)F)c2)cc1C#Cc1nn(C2CCC(O)CC2)c2ncnc(N)c12 (stereo not shown)	EGFR L858R/T790M	cell-free assay	–	–	10 µM	remaining signal	0%
Nc1ncnc2occ(-c3ccc(NC(=O)Nc4cc(C(F)(F)F)ccc4F)cc3)c12	Epidermal growth factor receptor (EGFR, Homo sapiens, UniProt P00533, del747-750/T751S)	cell-free assay	–	–	20 µM	remaining signal	27%
CCCCN(CCCC)C(=O)CN1C[C@@H](c2cc(OC)c3c(c2)OCO3)[C@H](C(=O)O)[C@H]1CC(C)(C)CCC	Epidermal growth factor receptor (EGFR, Homo sapiens, UniProt P00533, A750P/del747-749)	cell-free assay	–	competition with immobilised ligand	1 µM	remaining binding	88.4%
Cc1ccc(C(=O)Nc2ccc(CN3CCN(C)CC3)c(C(F)(F)F)c2)cc1C#Cc1cnc2cccnn12	EGFR L858R	cell-free assay	–	–	23.5 nM	remaining signal	95%
CNC(=O)Nc1ccc2c(c1)CC[C@@]21OC(=O)N(CC(=O)N(Cc2ccc(F)cc2)[C@@H](C)C(F)(F)F)C1=O	Epidermal growth factor receptor (EGFR, Homo sapiens, UniProt P00533, G719C)	cell-free assay	–	competition with immobilised ligand	1 µM	remaining binding	97%
Cc1cnc(NC2CCOCC2)nc1-n1cnc(C(=O)NC(CN)c2cc(F)cc(Cl)c2)c1 (stereo not shown)	Epidermal growth factor receptor (EGFR, Homo sapiens, UniProt P00533, L861Q)	enzyme activity	inhibitor	radiometric	1 µM	remaining activity	108%
O=C(O)[C@@H]1[C@@H](Cn2nnc3ccccc3c2=O)CC[C@H]1C(=O)c1ccc(OCCC2CCOCC2)cc1	EGFR L858R	cell-free assay	–	competition with immobilised ligand	1 µM	remaining binding	100%
COc1cc(-c2cc(-c3ccc(N4CCNCC4)cc3)cnc2N)cc(OC)c1OC	EGFR L858R/T790M	enzyme activity	inhibitor	–	0.1 µM	inhibition	0%
CC/C(=N\NC(=O)NCc1cccc(O)c1)c1ccc(O)c(C)c1O	EGFR L858R/T790M	enzyme activity	inhibitor	–	0.1 µM	inhibition	0.1%
Cc1cc(NC(=O)c2cccc3cc(-c4cccc5[nH]nc(N)c45)ccc23)ccc1F	Epidermal growth factor receptor (EGFR, Homo sapiens, UniProt P00533)	enzyme activity	inhibitor	–	0.1 µM	activity vs control	103%
